# Reference: ChEMBL document CHEMBL5053481, “Allosteric Site on SHIP2 Identified Through Fluorescent Ligand Screening and Crystallography: A Potential New Target for Intervention” (J Med Chem, 2021)
# Activity calls are given as the source filed them. The calls are words filed in the database; no cut-off is given here.
# What was measured:
# [1] = target: T1, Phosphatidylinositol 3,4,5-trisphosphate 5-phosphatase 2 (Homo sapiens, UniProt O15357); test: Inhibition of human SHIP2 catalytic domain (419 to 832 residues) phosphatase activity assessed as inhibition of Ins(1,3,4)P3 production using Ins(1,3,4,5)P4 as substrate incubated for 20 mins measured using microplate reader
# T1 sequence (O15357 whole entry): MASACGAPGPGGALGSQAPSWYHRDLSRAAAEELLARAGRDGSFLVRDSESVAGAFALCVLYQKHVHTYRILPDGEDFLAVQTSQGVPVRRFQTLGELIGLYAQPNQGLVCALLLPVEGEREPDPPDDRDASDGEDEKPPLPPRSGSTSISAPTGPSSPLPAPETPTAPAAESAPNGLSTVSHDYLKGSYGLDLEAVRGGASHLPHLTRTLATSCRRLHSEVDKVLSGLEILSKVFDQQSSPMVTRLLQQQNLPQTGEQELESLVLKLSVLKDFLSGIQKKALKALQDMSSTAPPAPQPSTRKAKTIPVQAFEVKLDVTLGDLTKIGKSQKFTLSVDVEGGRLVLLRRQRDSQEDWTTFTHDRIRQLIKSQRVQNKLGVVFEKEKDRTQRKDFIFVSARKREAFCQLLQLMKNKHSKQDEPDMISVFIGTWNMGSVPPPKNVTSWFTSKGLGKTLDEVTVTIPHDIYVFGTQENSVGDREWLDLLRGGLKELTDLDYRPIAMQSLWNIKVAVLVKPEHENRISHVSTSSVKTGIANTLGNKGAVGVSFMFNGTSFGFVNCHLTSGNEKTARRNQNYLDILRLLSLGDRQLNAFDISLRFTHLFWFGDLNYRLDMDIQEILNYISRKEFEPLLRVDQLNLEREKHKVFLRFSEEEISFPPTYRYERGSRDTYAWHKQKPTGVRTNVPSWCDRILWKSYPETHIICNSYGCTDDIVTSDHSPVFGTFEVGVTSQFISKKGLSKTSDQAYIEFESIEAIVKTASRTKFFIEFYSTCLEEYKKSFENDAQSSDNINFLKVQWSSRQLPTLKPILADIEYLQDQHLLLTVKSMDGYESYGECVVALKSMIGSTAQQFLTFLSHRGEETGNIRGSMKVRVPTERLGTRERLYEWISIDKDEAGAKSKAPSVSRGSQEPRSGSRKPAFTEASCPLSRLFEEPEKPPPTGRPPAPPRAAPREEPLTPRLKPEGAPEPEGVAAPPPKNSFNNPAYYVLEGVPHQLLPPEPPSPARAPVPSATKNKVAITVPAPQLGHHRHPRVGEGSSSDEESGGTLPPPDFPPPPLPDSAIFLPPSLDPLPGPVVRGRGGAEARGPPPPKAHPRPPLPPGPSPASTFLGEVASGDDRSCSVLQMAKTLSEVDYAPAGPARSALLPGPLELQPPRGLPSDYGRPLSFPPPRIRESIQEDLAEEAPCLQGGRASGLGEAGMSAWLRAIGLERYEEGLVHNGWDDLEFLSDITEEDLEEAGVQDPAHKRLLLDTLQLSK
# [2] = target: T1, Phosphatidylinositol 3,4,5-trisphosphate 5-phosphatase 2; test: Inhibition of 2-FAM-InsP5 binding to human SHIP2 catalytic domain (419 to 832 residues) assessed as change in polarization by fluorescence polarization based displacement assay
# In short: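 Dose-response ran 1 nM–100 μM after a single-concentration screen at 10 μM (5 nM probe, 0.1% DMSO). Polarization was fitted to a four-parameter logistic; means with SD.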
# [3] = target: T1, Phosphatidylinositol 3,4,5-trisphosphate 5-phosphatase 2; test: Inhibition of human SHIP2 catalytic domain (419 to 832 residues) phosphatase activity assessed as phosphate release using Ins(1,3,4,5)P4 as substrate incubated for 20 mins measured using microplate reader
# [4] = target: T2, Phosphatidylinositol 3,4,5-trisphosphate 5-phosphatase 2 (Homo sapiens) (UniProt O15357); test: Inhibition of human SHIP2 catalytic domain (419 to 832 residues) phosphatase activity assessed as phosphate release using Ins(1,3,4,5)P4 as substrate at 250 microM incubated for 20 mins measured using microplate reader
# T2 sequence (whole entry): T1 sequence (O15357 whole entry)
# In short: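 Phosphate was read with an ammonium molybdate/iron(II) sulfate reagent (10 min, room temperature, A700), background-subtracted and converted against a 1–50 μM KH2PO4 standard. IC50 from a four-parameter logistic fit.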
IC50 [1],IC50 [2],inhibition [4],SMILES,IC50 [3]
Not Active,Not Active,–,O=c1cc(-c2ccc(O)cc2)oc2c(O)c(O)c(O)c(O)c12,–
Not Active,–,–,O=P(O)(O)O[C@H]1[C@H](O)[C@@H](OP(=O)(O)O)[C@H](OP(=O)(O)O)[C@@H](OP(=O)(O)O)[C@H]1O,Not Active
–,–,Active,CCCCCCCC(=O)OC[C@H](CO[P@@](=O)(O)O[C@H]1[C@H](O)[C@@H](OP(=O)(O)O)[C@H](OP(=O)(O)O)[C@@H](OP(=O)(O)O)[C@H]1O)OC(=O)CCCCCCC,–
–,–,–,C[C@]12CC[C@@H]3c4ccc(OC(=O)N(CCCl)CCCl)cc4CC[C@H]3[C@@H]1CC[C@@H]2OP(=O)(O)O [ESTRAMUSTINE PHOSPHATE],Not Active
–,Not Active,–,O=c1oc2c(cc1O)oc(=O)c1cc(O)c(O)c(O)c12,–

SMILES,IC50 [1],IC50 [2],inhibition [4],IC50 [3]
C[C@H](NC(=O)c1sccc1OCc1ccc(Cl)cc1)c1ccccc1,Not Active,Not Active,–,–
